# Laboratory results: ChEMBL document CHEMBL1131438, “Inactivation of O6-alkylguanine-DNA alkyltransferase. 1. Novel O6-(hetarylmethyl)guanines having basic rings in the side chain” (J Med Chem, 1998)
# Assays:
# [1] = In vitro half-life at 37 degree Centigrade in phosphate-buffered saline(PBS; pH =7-7.2); type: ADME
# [2] = target: T1, Methylated-DNA--protein-cysteine methyltransferase (Homo sapiens, UniProt P16455); assay: O6-Alkylguanine-DNA Alkyltransferase-Inactivating Activity (Concentration of inactivator required to produce 50% reduction in alkyltransferase activity)
# T1 sequence (P16455 whole entry): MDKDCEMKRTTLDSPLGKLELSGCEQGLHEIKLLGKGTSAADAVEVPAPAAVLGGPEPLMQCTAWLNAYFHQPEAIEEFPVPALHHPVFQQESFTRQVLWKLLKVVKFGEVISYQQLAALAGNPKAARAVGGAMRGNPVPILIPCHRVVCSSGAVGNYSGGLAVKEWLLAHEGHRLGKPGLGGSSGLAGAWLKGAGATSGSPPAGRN
# How it was run: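 Pure recombinant human ATase (50–60 fmol, titrated so ATase is limiting) preincubated 1 h at 37 °C with varying inactivator in 200 µL buffer (50 mM Tris-HCl pH 8.3, 3 mM DTT, 1 mM EDTA, 1 mg/mL BSA) plus 10 µg calf thymus DNA. Then 3H-methylated DNA substrate (4 µg DNA, 100 fmol O6-methylguanine) added, 1 h at 37 °C. After acid hydrolysis, 3H-methylated protein counted by scintillation. Duplicates, experiments repeated several times.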
# [3] = target: T1, Methylated-DNA--protein-cysteine methyltransferase; assay: O6-Alkylguanine-DNA Alkyltransferase-Inactivating Activity in Raji cells (Concentration of inactivator required to produce 50% reduction in alkyltransferase activity); type: cell-based
# How it was run: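 Raji cells in RPMI + 10% horse serum, 10^6/mL, exposed to inactivator or DMSO vehicle for 2 h at 37 °C. Cells washed, sonicated in Tris-DTT-EDTA buffer pH 8.3 with leupeptin, PMSF added, debris spun out. Supernatant ATase measured by transfer of 3H-methyl from O6-methylguanine DNA substrate to protein; activity expressed as % of untreated controls.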
SMILES,half-life [1] [h],IC50 [2] [nM],IC50 [3] [nM]
NC1=Nc2nc[nH]c2C(OCc2ccncc2)N1 (stereo not given),> 48,130,200
NC1=Nc2nc[nH]c2C(OCc2ccco2)N1 (stereo not given),0.38,80,120
NC1=Nc2nc[nH]c2C(OCc2ccccn2)N1 (stereo not given),> 48,,6000
Cn1cncc1COC1N=C(N)Nc2[nH]cnc21 (stereo not given),0.19,8500,21000
NC1=Nc2nc[nH]c2C(OCc2cnsc2)N1 (stereo not given),> 48,70,70
NC1=Nc2nc[nH]c2C(OCc2cnco2)N1 (stereo not given),> 48,350,220
NC1=NC(OCc2cncc(Br)c2)c2[nH]cnc2N1 (stereo not given),> 48,250,200
NC1=NC(OCc2cccs2)c2[nH]cnc2N1 (stereo not given),0.67,18,30
Nc1nc(OCc2ccccc2)c2[nH]cnc2n1 [6-O-BENZYLGUANINE],> 48,,

# Continued, values first:
half-life [1] [h],IC50 [2] [nM],IC50 [3] [nM],SMILES
1.95,5,10,NC1=Nc2nc[nH]c2C(OCc2ccc(Br)s2)N1 (stereo not given)
> 48,230,90,NC1=Nc2nc[nH]c2C(OCc2cnc3c(c2)OCO3)N1 (stereo not given)
> 48,40,50,NC1=NC(OCc2ccnc(Cl)c2)c2[nH]cnc2N1 (stereo not given)
> 48,1400,5400,NC1=NC(OCc2ccc[n+]([O-])c2)c2[nH]cnc2N1 (stereo not given)
> 48,200,120,NC1=Nc2nc[nH]c2C(OCc2ccc(Cl)nc2)N1 (stereo not given)
> 48,430,220,NC1=Nc2nc[nH]c2C(OCc2cccnc2)N1 (stereo not given)
> 48,33,60,NC1=NC(OCc2cncs2)c2[nH]cnc2N1 (stereo not given)
